Screens as filed in PubChem BioAssay.
Tn6 DDE FP – inhibitors of Tn6 peptide binding to human fibrin DD(E). Fibrin DD(E) TRITC-Tn6 fluorescence polarization displacement. inhibition, % at 8.3 µM. actives 0.21% (n = 370,000);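 active = inhibition above a per-campaign cutoff: mean of compounds within control limits plus 3 SD, cut at about 15% in these data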;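 note: 0% = median of all compound wells on the plate and 100% = blocking peptide control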
Target sequence (P02675 whole entry, looked up): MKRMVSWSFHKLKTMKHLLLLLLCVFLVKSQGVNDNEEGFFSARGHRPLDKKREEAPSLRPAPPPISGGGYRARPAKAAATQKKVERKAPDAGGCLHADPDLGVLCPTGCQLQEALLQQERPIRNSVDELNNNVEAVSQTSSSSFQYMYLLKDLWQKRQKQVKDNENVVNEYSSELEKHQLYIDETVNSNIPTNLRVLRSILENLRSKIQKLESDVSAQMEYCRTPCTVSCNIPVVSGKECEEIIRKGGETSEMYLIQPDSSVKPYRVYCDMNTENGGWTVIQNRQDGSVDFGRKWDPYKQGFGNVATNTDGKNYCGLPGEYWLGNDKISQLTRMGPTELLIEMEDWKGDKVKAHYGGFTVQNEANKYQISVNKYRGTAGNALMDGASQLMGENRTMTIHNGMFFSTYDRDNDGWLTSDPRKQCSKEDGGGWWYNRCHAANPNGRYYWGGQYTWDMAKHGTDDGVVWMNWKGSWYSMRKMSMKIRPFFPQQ
Tn7 DDE FP – DD(E)-Tn7 binding inhibition, primary FP screen | P02675 | FP displacement of FITC-Tn7 peptide from fibrin DD(E); 0% = median of compound wells per plate | inhibition, % at 8.3 µM | actives 0.13% (n = 370,000);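 active = inhibition above the mean of compounds falling within the control limits plus 3 SD of them, cut at about 14% in these data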;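 note: 0% = plate median of compound wells and 100% = 10 µM Aha-Tn7 peptide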
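System: human fibrin DD(E); quantity: Fibrin-DD(E) at 2 µM final; also added: fluorescent Tn7 probe at 0.1 µM; compound dosing: single nominal test concentration of 8.3 µM per compound; schedule: 10 min preincubation, 3 h with tracer, room temperature; detection: fluorescence polarization of the labelled Tn7 tracer; repeats: one replicate per compound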
MT1-MMP act inh – inhibitors of human MT1-MMP activation; P50281; HT1080 RFP-PRO-GFP cells, GFP/RFP ratio fluorescence, overnight; percent of plate control window, DMSO zero; GFP/RFP ratio change, % at 20 µM; actives 0.061% (n = 360,000);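 active = GFP/RFP ratio change of at least 30% with cell ATP level not reduced by more than half and red fluorescence within 50% of control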
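system = RFP-PRO-GFP reporter HT1080 cells | dosing = 20 µM single dose, 1% DMSO | timing = overnight cell settling, then overnight compound exposure, 37 °C, 5% CO2 | read-out basis = GFP/RFP fluorescence ratio | controls = DMSO and RFP-L50D-GFP cell wells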
SKN-1 inh – inhibitors of C. elegans SKN-1; inhibition, % at 21.8 µM; AID 624304; C. elegans VP596 Pgst-4::GFP/RFP ratio, acrylamide-induced, 24 h; actives 0.49% (n = 360,000);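 active = interference check ratio from 0.5 to 1.5 plus GFP to RFP signal ratio inhibition reaching or exceeding a fixed threshold, cut at about 30% in these data, passing the limit was not always enough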
* marks the source's active call; other numbers are inactive results; / = no result given. In the library only some 0.84% were active in any assay of this set; here they are far more common.

SMILES | Tn6 DDE FP | Tn7 DDE FP | MT1-MMP act inh | SKN-1 inh
CC1=CC2OC3CC4OC(=O)C=CC=CC(C(C)O)OCC(O)C5(C)OC5C(=O)OCC2(CC1O)C4(C)C31CO1 (centres undefined) | -2 | -2 | -46 | 40*
CC1(C)C[C@H]2C=C(C=O)[C@]3(C=O)C[C@]3(C)[C@H]2C1 | -5 | 7 | -10 | 8
Brc1ccc2c(c1)-n1nncc1CN(CC1CCCCC1)C2 | 2 | 4 | 1 | 15
CSc1ccc(CNC(C)C(O)c2ccccc2)cc1 (centres undefined) | 2 | -2 | 4 | 9
CS(=O)(=O)c1ccc(C2=C(CNC(=O)c3ccc([N+](=O)[O-])cc3)[C@H]3CC[C@@H](C2)N3CCOc2ccccc2)cc1 | 2 | -10 | 7 | 15
O=C(Nc1ccc(Cl)c(Cl)c1)c1ccco1 | -2 | -2 | 1 | 42*
CN1CC2CN(Cc3ccccc3)S(=O)(=O)C2C1 (centres undefined) | -2 | -4 | 2 | 16
CN1C(=O)C(=Cc2cn(CC(=O)N3CCCCC3)c3ccccc23)C(=O)N(C)C1=O | / | / | -3 | 41*
CC(CC(C#N)(c1ccccc1)c1ccccc1)N1CCOCC1 (centres undefined) | 7 | 2 | -1 | 8
c1ccc(Nc2ccc(Nc3ccccc3)cc2)cc1 | 6 | -9 | 0 | 6
CN(C)c1ccc(/C=C/[N+](=O)[O-])cc1 | -7 | -1 | 3 | 40*
COc1cc(N2CCOCC2)ccc1/C=C1\C(=O)NC(=O)N(Cc2ccc3c(c2)OCO3)C1=O | -9 | 4 | -22 | 41*
CC(=O)c1ccc2c(c1)C1C(Cl)C(Sc3ccccc3[N+](=O)[O-])CC1C(c1ccccc1[N+](=O)[O-])N2 (centres undefined) | -3 | 8 | -12 | 42*
Cn1c(O)c(/C=N/NC(=O)c2ccncc2)c(=O)[nH]c1=S | -7 | -2 | 10 | 42*
CC(C)c1cccc(C(C)C)c1OCCn1ccnc1 | -7 | -1 | -1 | 34*
CCOc1cc2c(cc1OCC)-n1cccc1C(c1ccc(C(C)C)cc1)NC2 (centres undefined) | -1 | -1 | -1 | 8
COc1ccc(CC(=O)Nc2ccc(C#N)c(Cl)c2)cc1S(=O)(=O)N1CCOCC1 | -8 | -3 | 5 | 7
O=[N+]([O-])c1ccc(N(CCO)CCO)c2c1no[n+]2[O-] | 1 | -2 | / | 47*
CCN1C(=O)/C(=C/c2ccc3c(c2)CCN3CCCCl)C(=O)NC1=S | 5 | 8 | 6 | 23
CN1C(=O)/C(=C/c2ccc(Cl)s2)C(=O)NC1=S | 0 | -8 | -31 | 11
CC(C)(C)n1c(O)c(C=Nc2ccc3c(c2)CCC3)c(=O)[nH]c1=O | 8 | -1 | -6 | 27*
CCCC/C(C)=C/[C@@H](NP(=O)(c1ccccc1)c1ccccc1)c1ccccc1 | 5 | 14* | -10 | 7
O=C(Nc1ccc(OC(=O)N2CCCC2)cc1)N1CCOCC1 | 1 | 5 | 5 | 38*
Cc1ccc2c(c1)=NC(=O)/C(=C/c1c(O)[nH]c(=O)[nH]c1=O)C=2 | 2 | 1 | 5 | -16
O=c1[nH]c2ccccc2n1C1CCN(C(c2cc3ccccc3o2)c2nnnn2-c2ccc3c(c2)OCCO3)CC1 (centres undefined) | -6 | 15* | -31 | -1
SMILES | Tn6 DDE FP | Tn7 DDE FP | MT1-MMP act inh | SKN-1 inh
CN1CC=C2C(C#N)=C(N)C(C#N)(C#N)C(c3ccncc3)C2C1 (centres undefined) | / | / | -34 | 40*
CN(C)c1ccc(C(=O)c2ccc(N(C)C)cc2)cc1 | -4 | -12 | -7 | 42*
O=[N+]([O-])c1ccc(O)c([N+](=O)[O-])c1 | 2 | -6 | -1 | 1
CC1=Nc2ccccc2/C1=C/c1c(O)[nH]c(=O)[nH]c1=O | 0 | 12 | -8 | 36*
Cc1ccc(-n2c(=S)[nH]c3ccccc3c2=O)cc1F | 6 | -4 | 2 | 4
Cn1c(O)c(C=Nc2ccc(F)cc2)c(=O)[nH]c1=O | -4 | 6 | 1 | 16
C/C(=C\c1ccc(N(C)C)cc1)[N+](=O)[O-] | -3 | 1 | -17 | 42*
O=C(/C=C/c1c[nH]c2ccccc12)c1c(O)n(CCc2ccccc2)c(=O)[nH]c1=O | -3 | 2 | -129 | 40*
COc1ccc2c(c1)NP(=S)(c1ccccc1)N2C (centres undefined) | 1 | -2 | 5 | 54*
O=C1NC(=S)N(C2CC2)C(=O)/C1=C/c1ccc2c(c1)CCN2CCCCl | 4 | -1 | -3 | 41*
CCCCCP(=O)(O)c1ccccc1 | -3 | -1 | 7 | -5
Cc1ccsc1/C=C1\C(=O)NC(=S)N(C)C1=O | 3 | 3 | 9 | 40*
CC1([N+](=O)[O-])COP(=O)(Nc2ccc(Cl)cc2)OC1 (centres undefined) | 5 | 3 | 11 | -11
COC(=O)C1=C(c2ccc(F)cc2OCc2ccccc2)C[C@@H]2CC[C@H]1N2C(=O)N1CCC(O)(c2ccc(Cl)cc2)CC1 | 4 | -5 | -3 | -1
CCn1c(O)c(C=Nc2ccc(S(N)(=O)=O)cc2)c(=O)[nH]c1=S | 1 | 3 | 19 | 38*
CN(C)c1ccc(C=C2C(=O)NC(=O)NC2=O)cc1 | -4 | -5 | 0 | 13
CN1C(=O)C(=Cc2cn(CC(=O)N3CCCC3)c3ccccc23)C(=O)N(C)C1=O | -14 | -2 | -4 | -5
CCOC(=O)c1c(N)n(CCCOC(=O)c2ccco2)c2nc3ccccc3nc12 | 1 | -4 | 4 | 35*
Cc1ccc(S(=O)(=O)N2Cc3cc(-c4cccc(F)c4)ccc3-n3nncc3C2)cc1 | 6 | 8 | 11 | 10
O=c1[nH]c(O)c(N=Nc2cc([N+](=O)[O-])ccc2O)c(=O)[nH]1 | 6 | 3 | 58 | 50*
CCCCn1c(O)c(C(C)=NCCc2c[nH]c3ccccc23)c(=O)[nH]c1=O | -4 | -3 | 7 | -3
COc1cc(N2CCOCC2)ccc1/C=C1\C(=O)NC(=O)N(Cc2cccs2)C1=O | -5 | 6 | 12 | 27
O=C1NC(=S)N(c2ccc(Cl)cc2)C(=O)/C1=C/N1CCN(C(=O)c2ccco2)CC1 | -2 | 4 | -12 | 44*
O=[N+]([O-])c1ccc(Nc2ccccc2)cc1 | -9 | -3 | 2 | 51*
c1ccc(Cn2ccnc2)cc1 | 6 | -7 | 1 | -9
COc1ccc(P2(=O)Nc3ccccc3N2)cc1 | -8 | 4 | -8 | 12
COC(=O)C1=C(c2ccc(F)cc2OCc2ccccc2)C[C@@H]2CC[C@H]1N2C(=O)NCc1ccc([N+](=O)[O-])cc1 | -1 | -8 | 1 | 4
CC(=O)c1ccc2c(c1)C1C(Cl)C(Sc3ccccc3[N+](=O)[O-])CC1C(c1ccccc1)N2 (centres undefined) | -1 | -8 | 6 | -4
CC1(C)OC(c2ccccc2)=C/C(=C/C=C2C(=O)NC(=O)NC2=O)O1 | -13 | -39 | -126 | 46*
